Converted amounts (≈) assume the structure as drawn. Blank lines part the entries; values can stand above or below the compound they belong to.
How the values were obtained:
[1] = Clearance in CD1 mouse at 1.45 mg/kg, iv as bolus dose by LC-MS/MS method; format: ADME, organism-based; conditions: in vivo
Method in brief: (§1)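 Specific pathogen-free female CD1 (Hsd:ICR) mice, 8 to 10 weeks old. Each compound was given as an intravenous dose and an oral dose at the levels listed. Parameters reported: Vd, clearance, t1/2, Cmax, Tmax, AUC0-t, AUC∞ and %F.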

[2] = Oral bioavailability in CD1 mouse at 8.7 mg/kg administered via gavage by LC-MS/MS method; format: ADME, organism-based; conditions: in vivo
Method in brief: (§2)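 Specific pathogen-free female CD1 (Hsd:ICR) mice, 8–10 weeks old, housed in the institutional animal facility. Each compound was given intravenously at a low dose and orally at a higher dose. Vd, clearance, t1/2, Cmax, Tmax, AUC0-t, AUC∞ and %F were derived from plasma exposure after each route.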

[3] = Cmax in CD1 mouse at 8.7 mg/kg administered via oral gavage by LC-MS/MS method; format: ADME, organism-based; set-up: dose 8.7 mg/kg, route oral; conditions: in vivo; method in brief: as §1
[4] = Half life in CD1 mouse at 1.45 mg/kg, iv as bolus dose by LC-MS/MS method; format: ADME, organism-based; conditions: in vivo; method in brief: as §1
serum albumin = serum albumin (Homo sapiens, UniProt P02768); assay: Binding affinity to human serum albumin by HPLC method; format: ADME; conditions: read-out: PB (converted)
Sequence of serum albumin (P02768 whole entry): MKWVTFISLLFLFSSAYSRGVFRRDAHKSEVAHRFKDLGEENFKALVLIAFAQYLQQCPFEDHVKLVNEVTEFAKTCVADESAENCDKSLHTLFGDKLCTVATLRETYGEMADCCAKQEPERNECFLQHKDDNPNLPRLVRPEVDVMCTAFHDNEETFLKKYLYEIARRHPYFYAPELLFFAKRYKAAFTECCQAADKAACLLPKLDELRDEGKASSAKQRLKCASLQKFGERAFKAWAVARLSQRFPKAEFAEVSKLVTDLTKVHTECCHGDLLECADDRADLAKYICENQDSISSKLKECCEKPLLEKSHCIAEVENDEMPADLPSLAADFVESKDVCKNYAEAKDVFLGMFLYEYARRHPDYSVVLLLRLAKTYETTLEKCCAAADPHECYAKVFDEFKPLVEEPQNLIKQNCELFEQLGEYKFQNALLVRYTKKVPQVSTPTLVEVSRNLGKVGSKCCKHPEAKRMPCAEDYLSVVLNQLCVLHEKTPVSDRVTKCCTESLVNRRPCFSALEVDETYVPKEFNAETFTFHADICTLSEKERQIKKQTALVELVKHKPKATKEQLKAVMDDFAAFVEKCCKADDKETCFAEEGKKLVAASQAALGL

Plasmodium yoelii = assay: Schizontocidal activity against Plasmodium yoelii infected in CD1 mouse administered via oral gavage as qd for 4 days starting 1 hr post infection by YOYO-1 dye-based flow cytometric method; format: functional
Method in brief: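 Blood schizontocidal activity was tested in a modified 4-day suppressive test in mice infected with P. yoelii. Four oral doses were given by gavage over four days.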

Plasmodium falciparum = assay: Antimalarial activity against Plasmodium falciparum 3D7A infected in human RBC after 48 hrs by [3H]-hypoxanthine incorporation assay; format: functional
[5] = AUC (0 to t) in CD1 mouse at 8.7 mg/kg administered via oral gavage by LC-MS/MS method; format: ADME, organism-based; conditions: in vivo; method in brief: as §1
[6] = AUC (infinity) in CD1 mouse at 8.7 mg/kg administered via oral gavage by LC-MS/MS method; format: ADME, organism-based; set-up: dose 8.7 mg/kg, route oral, time infinity; conditions: in vivo; method in brief: as §1
[7] = Tmax in CD1 mouse at 8.7 mg/kg administered via oral gavage by LC-MS/MS method; format: ADME, organism-based; conditions: in vivo; method in brief: as §2
[8] = Volume of distribution in CD1 mouse at 1.45 mg/kg, iv as bolus dose by LC-MS/MS method; format: ADME, organism-based; conditions: in vivo; method in brief: as §2
[9] = AUC (0 to t) in CD1 mouse at 11.512 mg/kg administered via oral gavage by LC-MS/MS method; format: ADME, organism-based; conditions: in vivo; method in brief: as §1
[10] = Equilibrium solubility of compound in FeSSIF after 24 hrs by LC-MS method; format: physicochemical
[11] = Cmax in CD1 mouse at 11.512 mg/kg administered via oral gavage by LC-MS/MS method; format: ADME, organism-based; set-up: dose 11.512 mg/kg, route oral; conditions: in vivo, 11.51 mg/kg; method in brief: as §1
[12] = Clearance in CD1 mouse at […], iv as bolus dose by LC-MS/MS method; format: ADME, organism-based; conditions: in vivo
[13] = Oral bioavailability in CD1 mouse at 11.512 mg/kg administered via gavage by LC-MS/MS method; format: ADME, organism-based; conditions: in vivo; method in brief: as §1
[14] = Equilibrium solubility of compound in FaSSIF after 24 hrs by LC-MS method; format: physicochemical
[15] = Tmax in CD1 mouse at 11.512 mg/kg administered via oral gavage by LC-MS/MS method; format: ADME, organism-based; conditions: in vivo; method in brief: as §2
[16] = Volume of distribution in CD1 mouse at […], iv as bolus dose by LC-MS/MS method; format: ADME, organism-based; conditions: in vivo
[17] = Half life in CD1 mouse at […], iv as bolus dose by LC-MS/MS method; format: ADME, organism-based; conditions: in vivo
[18] = AUC (infinity) in CD1 mouse at 11.512 mg/kg administered via oral gavage by LC-MS/MS method; format: ADME, organism-based; set-up: dose 11.512 mg/kg, time infinity, route oral; conditions: in vivo, 11.51 mg/kg; method in brief: as §1

clearance [1]: 1.76 mL/min/kg
bioavailability [2]: 133%
Cmax [3]: 8540 ng/mL
half-life [4]: 7.4 h
fraction unbound (serum albumin): 0.05
IC50 (Plasmodium falciparum): 34 nM
AUC(0-t) [5]: 110 µg·h/mL
AUC(0-inf) [6]: 111 µg·h/mL
Tmax [7]: 1 h
Vd [8]: 1.11 L/kg
SMILES: Cc1[nH]c(CO)c(-c2ccc(-c3ccc(OC(F)(F)F)cc3)nc2)c(=O)c1Cl
ED50 (Plasmodium yoelii): 0.4 mg/kg

AUC(0-t) [9]: 204 µg·h/mL
solubility thermodynamic at 24 h [10]: 1.33 µg/mL (≈ 3.35 µM)
Cmax [11]: 6380 ng/mL
fraction unbound (serum albumin): 0.05
clearance [12]: 0.26 mL/min/kg
bioavailability [13]: 30%
solubility thermodynamic at 24 h [14]: < 1 µg/mL
Tmax [15]: 10 h
IC50 (Plasmodium falciparum): 10 nM
Vd [16]: 0.75 L/kg
half-life [17]: 33.8 h
AUC(0-inf) [18]: 226 µg·h/mL
SMILES: Cc1[nH]c(C)c(-c2ccc(-c3ccc(C(F)(F)F)cc3F)nc2)c(=O)c1Cl
ED50 (Plasmodium yoelii): 0.08 mg/kg
